Source: ChEMBL document CHEMBL3751664, “Design, Synthesis, and Identification of Silicon Incorporated Oxazolidinone Antibiotics with Improved Brain Exposure” (ACS Med Chem Lett, 2015)
≈ marks a conversion by molar mass, not a printed value.

How the values were obtained:
Brain [1] = assay: AUC (0 to infinity) in BALB/c mouse brain at 10 mg/kg, po by LC-MS/MS analysis; assay type: ADME, organism-based; set-up: dose 10 mg/kg, time infinity, route oral; conditions: in vivo
Method in brief: (§1)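 Single oral 10 mg/kg dose, with 2 animals per group. Brain and plasma sampled; brain Cmax is reported as μg/g and brain AUC0-t and AUC0-inf as μg·h/g. Brain-to-plasma ratios are derived from AUC values, and also from Cmax.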

[2] = Metabolic stability in human liver microsomes after 30 mins by LC-MS/MS analysis; assay type: ADME; conditions: read-out: Stability
Method in brief: (§2)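 Compounds are incubated with liver microsomes for 30 min, and the result is expressed as % parent remaining (% metabolic stability).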

Plasma [3] = assay: Metabolic stability in human plasma by LC-MS/MS analysis; assay type: ADME, cell-free
Method in brief: (§3)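 Plasma stability is expressed as % compound remaining after incubation in plasma.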

[4] = AUC (0 to t) in BALB/c mouse plasma at 10 mg/kg, po by LC-MS/MS analysis; assay type: ADME, organism-based; method in brief: as §1
[5] = Metabolic stability in mouse liver microsomes after 30 mins by LC-MS/MS analysis; assay type: ADME; conditions: read-out: Stability; method in brief: as §2
Neisseria meningitidis [6] = assay: Antibacterial activity against clinical isolate Neisseria meningitidis M-1 by microbroth dilution method; assay type: functional
Method in brief: (§4)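 Minimum inhibitory concentration (MIC) read by broth microdilution and reported in μg/mL. The same microbroth screen was run on the broader panel of facultative bacteria.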

Neisseria meningitidis [7] = assay: Antibacterial activity against clinical isolate Neisseria meningitidis E-95 by microbroth dilution method; assay type: functional; method in brief: as §4
[8] = Plasma protein binding in human; assay type: ADME, cell-free; conditions: read-out: PPB (converted)
Neisseria meningitidis [9] = assay: Antibacterial activity against clinical isolate Neisseria meningitidis E-63 by microbroth dilution method; assay type: functional; method in brief: as §4
[10] = AUC (0 to infinity) in BALB/c mouse plasma at 10 mg/kg, po by LC-MS/MS analysis; assay type: ADME, organism-based; set-up: dose 10 mg/kg, time infinity, route oral; method in brief: as §1
Plasma [11] = assay: Metabolic stability in rat plasma by LC-MS/MS analysis; assay type: ADME, cell-free; method in brief: as §3
Neisseria meningitidis [12] = assay: Antibacterial activity against clinical isolate Neisseria meningitidis 184 by microbroth dilution method; assay type: functional; method in brief: as §4
[13] = Metabolic stability in rat liver microsomes after 30 mins by LC-MS/MS analysis; assay type: ADME; conditions: read-out: Stability; method in brief: as §2
Neisseria meningitidis [14] = assay: Antibacterial activity against clinical isolate Neisseria meningitidis 306 by microbroth dilution method; assay type: functional; method in brief: as §4
Streptococcus pneumoniae [15] = assay: Antibacterial activity against linezolid-resistant Streptococcus pneumoniae 6303 by microbroth dilution method; assay type: functional
Method in brief: (§5)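 MIC is determined by broth microdilution and expressed in μg/mL.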

[16] = Cmax in BALB/c mouse plasma at 10 mg/kg, po by LC-MS/MS analysis; assay type: ADME, organism-based; set-up: dose 10 mg/kg, route oral; method in brief: as §1
[17] = Cmax in BALB/c mouse brain at 10 mg/kg, po by LC-MS/MS analysis; assay type: ADME, organism-based; set-up: dose 10 mg/kg, route oral; method in brief: as §1
Brain [18] = assay: AUC (0 to t) in BALB/c mouse brain at 10 mg/kg, po by LC-MS/MS analysis; assay type: ADME, organism-based; conditions: in vivo; method in brief: as §1
[19] = Solubility of compound at pH 10.2 by HPLC analysis; assay type: physicochemical; conditions: buffer
[20] = Solubility of compound at pH 4.5 by HPLC analysis; assay type: physicochemical; conditions: buffer
[21] = Ratio of AUC (0 to infinity) in brain to plasma in BALB/c mouse at 10 mg/kg, po; assay type: ADME, organism-based; method in brief: as §1
[22] = Solubility of compound at pH 2.2 by HPLC analysis; assay type: physicochemical; conditions: buffer
[23] = Solubility of compound at pH 1.2 by HPLC analysis; assay type: physicochemical; conditions: buffer
Streptococcus pneumoniae [24] = assay: Antibacterial activity against pencillin-resistant erm+ve Streptococcus pneumoniae ATCC 700904 by microbroth dilution method; assay type: functional; method in brief: as §5
Streptococcus pneumoniae [25] = assay: Antibacterial activity against Streptococcus pneumoniae ATCC 6303 by microbroth dilution method; assay type: functional; method in brief: as §5
Streptococcus pneumoniae [26] = assay: Antibacterial activity against Streptococcus pneumoniae ATCC 49619 by microbroth dilution method; assay type: functional; method in brief: as §5
[27] = Solubility of compound at pH 7.4 by HPLC analysis; assay type: physicochemical; conditions: buffer
[28] = Ratio of AUC (0 to t) in brain to plasma in BALB/c mouse at 10 mg/kg, po; assay type: ADME, organism-based; method in brief: as §1
[29] = Ratio of Cmax in brain to plasma in BALB/c mouse at 10 mg/kg, po; assay type: ADME, organism-based; method in brief: as §1

Row | SMILES | AUC (Brain [1]) | remaining at 0.5 h [2] | Stability (Plasma [3]) | AUC(0-t) [4] | remaining at 0.5 h [5] | MIC (Neisseria meningitidis [6]) | MIC (Neisseria meningitidis [7]) | fraction unbound [8] | MIC (Neisseria meningitidis [9]) | AUC(0-inf) [10] | Stability (Plasma [11]) | MIC (Neisseria meningitidis [12]) | remaining at 0.5 h [13] | MIC (Neisseria meningitidis [14]) | MIC (Streptococcus pneumoniae [15]) | Cmax [16] | Cmax [17] | AUCt (Brain [18]) | solubility [19] | solubility [20] | also measured
1 | CC(=O)NC[C@H]1CN(c2ccc(N3CCOCC3)c(F)c2)C(=O)O1 [LINEZOLID] | 0.9 µg·h/g | 100% | 100% | 7580 ng·h/mL | 100% | 8 µg/mL (≈ 23.7 µM) | 8 µg/mL (≈ 23.7 µM) | 0.74 | 8 µg/mL (≈ 23.7 µM) | 7700 ng·h/mL | 100% | 8 µg/mL (≈ 23.7 µM) | 88.3% | 8 µg/mL (≈ 23.7 µM) | 32 µg/mL (≈ 94.9 µM) | 3650 ng/mL | 450 ng/g | 0.83 µg·h/g | – | – | –
2 | CC(=O)NC[C@H]1CN(c2cc(F)c(N3CC[Si](C)(C)CC3)c(F)c2)C(=O)O1 | 16.44 µg·h/g | 69.8% | 100% | 5800 ng·h/mL | 68.4% | > 32 µg/mL | > 32 µg/mL | 0.004 | > 32 µg/mL | 6210 ng·h/mL | 94.7% | > 32 µg/mL | 9.6% | > 32 µg/mL | > 32 µg/mL | 2020 ng/mL | 5580 ng/g | 14.74 µg·h/g | 20 µM (≈ 7.95 µg/mL) | 20 µM (≈ 7.95 µg/mL) | Kp [21]: 2.65; solubility [22]: 43 µM (≈ 17.1 µg/mL); solubility [23]: 48 µM (≈ 19.1 µg/mL); MIC (Streptococcus pneumoniae [24]): 16 µg/mL (≈ 40.3 µM); MIC (Streptococcus pneumoniae [25]): 8 µg/mL (≈ 20.1 µM); MIC (Streptococcus pneumoniae [26]): 16 µg/mL (≈ 40.3 µM); solubility [27]: 17 µM (≈ 6.76 µg/mL); Kp [28]: 2.54; Kp [29]: 2.76
3 | CC(=O)NC[C@H]1CN(c2ccc(N3CC[Si](C)(C)CC3)c(F)c2)C(=O)O1 | 3.05 µg·h/g | 48.9% | 100% | 1780 ng·h/mL | 40.8% | > 32 µg/mL | > 32 µg/mL | 0.0567 | 32 µg/mL (≈ 84.3 µM) | 1800 ng·h/mL | 97.3% | > 32 µg/mL | 10.8% | > 32 µg/mL | > 32 µg/mL | 1050 ng/mL | 1330 ng/g | 3.01 µg·h/g | 41 µM (≈ 15.6 µg/mL) | 41 µM (≈ 15.6 µg/mL) | Kp [21]: 1.69; solubility [22]: 50 µM (≈ 19 µg/mL); solubility [23]: 50 µM (≈ 19 µg/mL); MIC (Streptococcus pneumoniae [24]): 4 µg/mL (≈ 10.5 µM); MIC (Streptococcus pneumoniae [25]): 4 µg/mL (≈ 10.5 µM); MIC (Streptococcus pneumoniae [26]): 8 µg/mL (≈ 21.1 µM); solubility [27]: 40 µM (≈ 15.2 µg/mL); Kp [28]: 1.69; Kp [29]: 1.27
4 | COC(=S)NC[C@H]1CN(c2ccc(N3CC[Si](C)(C)CC3)c(F)c2)C(=O)O1 | 3.24 µg·h/g | 43% | 100% | 870 ng·h/mL | 15.2% | 32 µg/mL (≈ 77.8 µM) | 32 µg/mL (≈ 77.8 µM) | – | 32 µg/mL (≈ 77.8 µM) | 930 ng·h/mL | 100% | 32 µg/mL (≈ 77.8 µM) | 5.7% | 32 µg/mL (≈ 77.8 µM) | 32 µg/mL (≈ 77.8 µM) | 370 ng/mL | 1470 ng/g | 3.11 µg·h/g | 2 µM (≈ 0.823 µg/mL) | 9 µM (≈ 3.7 µg/mL) | Kp [21]: 3.49; solubility [22]: 47 µM (≈ 19.3 µg/mL); solubility [23]: 48 µM (≈ 19.8 µg/mL); MIC (Streptococcus pneumoniae [24]): 4 µg/mL (≈ 9.72 µM); MIC (Streptococcus pneumoniae [25]): 4 µg/mL (≈ 9.72 µM); MIC (Streptococcus pneumoniae [26]): 4 µg/mL (≈ 9.72 µM); solubility [27]: 2 µM (≈ 0.823 µg/mL); Kp [28]: 3.57; Kp [29]: 3.96
